# Key:
# PBL [1] = experiment: Toxicity in 2-Gy gamma irradiated human PBL assessed as cytokinesis-block proliferation index at 7 uM treated for 2 to 19 hrs followed by compound washout measured after 72 hrs (reference value: 1.6 +/- 0.1); assay type: cell-based
# PBL [2] = experiment: Radioprotective activity in 2-Gy gamma irradiated human PBL assessed as binucleated cells with micronuclei at 7 uM treated for 2 to 19 hrs followed by compound washout measured after 72 hrs by cytochalasin-B-blocked micronucleus assay (reference value: 15.5 +/- 0.6%); assay type: functional
# Outline: (§1)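 Venous blood from five healthy male volunteers was γ-irradiated at 2 Gy (0.45 Gy/min) at room temperature and cultured. Compounds (0.8−7.4 μM final) were added 2 to 19 h after irradiation, at 37 °C. Cultures were then rinsed and moved to fresh RPMI 1640 for 72 h. Cytokinesis-block micronucleus assay: ≥1000 binucleated cells scored per sample (Countryman–Heddle criteria). Controls were non-treated irradiated cultures; one-way ANOVA with Tukey test.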
# PBL [3] = experiment: Radioprotective activity in 2-Gy gamma irradiated human PBL assessed as incidence of micronuclei in binucleated cells at 3.5 uM treated for 2 to 19 hrs followed by compound washout measured after 72 hrs by cytochalasin-B-blocked micronucleus assay (reference value: 1.2 +/- 0.03); assay type: functional; outline: as §1
# PBL [4] = experiment: Radioprotective activity in 2-Gy gamma irradiated human PBL assessed as incidence of micronuclei in 1000 binucleated cells at 7 uM treated for 2 to 19 hrs followed by compound washout measured after 72 hrs by cytochalasin-B-blocked micronucleus assay (reference value: 183 +/- 9.6); assay type: functional; outline: as §1
# PBL [5] = experiment: Radioprotective activity in 2-Gy gamma irradiated human PBL assessed as incidence of micronuclei in binucleated cells at 7 uM treated for 2 to 19 hrs followed by compound washout measured after 72 hrs by cytochalasin-B-blocked micronucleus assay (reference value: 1.2 +/- 0.03); assay type: functional; outline: as §1
# PBL [6] = experiment: Toxicity in 2-Gy gamma irradiated human PBL assessed as cytokinesis-block proliferation index at 1.8 uM treated for 2 to 19 hrs followed by compound washout measured after 72 hrs (reference value: 1.6 +/- 0.1); assay type: cell-based
# PBL [7] = experiment: Radioprotective activity in 2-Gy gamma irradiated human PBL assessed as incidence of micronuclei in 1000 binucleated cells at 1.8 uM treated for 2 to 19 hrs followed by compound washout measured after 72 hrs by cytochalasin-B-blocked micronucleus assay (reference value: 183 +/- 9.6); assay type: functional; outline: as §1
# PBL [8] = experiment: Radioprotective activity in 2-Gy gamma irradiated human PBL assessed as frequency of micronuclei at 3.5 uM treated for 2 to 19 hrs followed by compound washout measured after 72 hrs by cytochalasin-B-blocked micronucleus assay relative to control; assay type: functional; outline: as §1
# PBL [9] = experiment: Radioprotective activity in 2-Gy gamma irradiated human PBL assessed as frequency of micronuclei at 7 uM treated for 2 to 19 hrs followed by compound washout measured after 72 hrs by cytochalasin-B-blocked micronucleus assay relative to control; assay type: functional; outline: as §1
# PBL [10] = experiment: Radioprotective activity in 2-Gy gamma irradiated human PBL assessed as binucleated cells with micronuclei at 1.8 uM treated for 2 to 19 hrs followed by compound washout measured after 72 hrs by cytochalasin-B-blocked micronucleus assay (reference value: 15.5 +/- 0.6%); assay type: functional; outline: as §1
# PBL [11] = experiment: Radioprotective activity in 2-Gy gamma irradiated human PBL assessed as binucleated cells with micronuclei at 3.5 uM treated for 2 to 19 hrs followed by compound washout measured after 72 hrs by cytochalasin-B-blocked micronucleus assay (reference value: 15.5 +/- 0.6%); assay type: functional; outline: as §1
# PBL [12] = experiment: Radioprotective activity in 2-Gy gamma irradiated human PBL assessed as frequency of micronuclei at 1.8 uM treated for 2 to 19 hrs followed by compound washout measured after 72 hrs by cytochalasin-B-blocked micronucleus assay relative to control; assay type: functional; outline: as §1
# PBL [13] = experiment: Toxicity in 2-Gy gamma irradiated human PBL assessed as cytokinesis-block proliferation index at 3.5 uM treated for 2 to 19 hrs followed by compound washout measured after 72 hrs (reference value: 1.6 +/- 0.1); assay type: cell-based
# PBL [14] = experiment: Radioprotective activity in 2-Gy gamma irradiated human PBL assessed as incidence of micronuclei in 1000 binucleated cells at 3.5 uM treated for 2 to 19 hrs followed by compound washout measured after 72 hrs by cytochalasin-B-blocked micronucleus assay (reference value: 183 +/- 9.6); assay type: functional; outline: as §1
# PBL [15] = experiment: Radioprotective activity in 2-Gy gamma irradiated human PBL assessed as incidence of micronuclei in binucleated cells at 1.8 uM treated for 2 to 19 hrs followed by compound washout measured after 72 hrs by cytochalasin-B-blocked micronucleus assay (reference value: 1.2 +/- 0.03); assay type: functional; outline: as §1
# PBL [16] = experiment: Radioprotective activity in 2-Gy gamma irradiated human PBL assessed as incidence of micronuclei in binucleated cells at 3.7 uM treated for 2 to 19 hrs followed by compound washout measured after 72 hrs by cytochalasin-B-blocked micronucleus assay (reference value: 1.2 +/- 0.03); assay type: functional; outline: as §1
# PBL [17] = experiment: Radioprotective activity in 2-Gy gamma irradiated human PBL assessed as frequency of micronuclei at 3.7 uM treated for 2 to 19 hrs followed by compound washout measured after 72 hrs by cytochalasin-B-blocked micronucleus assay relative to control; assay type: functional; outline: as §1
# PBL [18] = experiment: Toxicity in 2-Gy gamma irradiated human PBL assessed as cytokinesis-block proliferation index at 3.7 uM treated for 2 to 19 hrs followed by compound washout measured after 72 hrs (reference value: 1.6 +/- 0.1); assay type: cell-based
# PBL [19] = experiment: Radioprotective activity in 2-Gy gamma irradiated human PBL assessed as binucleated cells with micronuclei at 7.4 uM treated for 2 to 19 hrs followed by compound washout measured after 72 hrs by cytochalasin-B-blocked micronucleus assay (reference value: 15.5 +/- 0.6%); assay type: functional; outline: as §1
# PBL [20] = experiment: Radioprotective activity in 2-Gy gamma irradiated human PBL assessed as frequency of micronuclei at 7.4 uM treated for 2 to 19 hrs followed by compound washout measured after 72 hrs by cytochalasin-B-blocked micronucleus assay relative to control; assay type: functional; outline: as §1
# PBL [21] = experiment: Radioprotective activity in 2-Gy gamma irradiated human PBL assessed as incidence of micronuclei in 1000 binucleated cells at 3.7 uM treated for 2 to 19 hrs followed by compound washout measured after 72 hrs by cytochalasin-B-blocked micronucleus assay (reference value: 183 +/- 9.6); assay type: functional
# Outline: (§2)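 Venous blood from five healthy male volunteers was gamma-irradiated at 2 Gy (0.45 Gy/min) at room temperature, then cultured. Compounds (0.8–7.4 μM final) were added after irradiation for 19 h at 37 °C. Cells were rinsed and moved to fresh RPMI 1640 for 72 h. At least 1000 binucleated cells per sample were scored for micronuclei and CBPI calculated. Analysis used one-way ANOVA with Tukey test.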
# PBL [22] = experiment: Radioprotective activity in 2-Gy gamma irradiated human PBL assessed as binucleated cells with micronuclei at 3.7 uM treated for 2 to 19 hrs followed by compound washout measured after 72 hrs by cytochalasin-B-blocked micronucleus assay (reference value: 15.5 +/- 0.6%); assay type: functional; outline: as §1
# PBL [23] = experiment: Toxicity in 2-Gy gamma irradiated human PBL assessed as cytokinesis-block proliferation index at 7.4 uM treated for 2 to 19 hrs followed by compound washout measured after 72 hrs (reference value: 1.6 +/- 0.1); assay type: cell-based
# PBL [24] = experiment: Radioprotective activity in 2-Gy gamma irradiated human PBL assessed as incidence of micronuclei in 1000 binucleated cells at 7.4 uM treated for 2 to 19 hrs followed by compound washout measured after 72 hrs by cytochalasin-B-blocked micronucleus assay (reference value: 183 +/- 9.6); assay type: functional; outline: as §2
# PBL [25] = experiment: Radioprotective activity in 2-Gy gamma irradiated human PBL assessed as incidence of micronuclei in binucleated cells at 7.4 uM treated for 2 to 19 hrs followed by compound washout measured after 72 hrs by cytochalasin-B-blocked micronucleus assay (reference value: 1.2 +/- 0.03); assay type: functional; outline: as §1
# PBL [26] = experiment: Radioprotective activity in 2-Gy gamma irradiated human PBL assessed as incidence of micronuclei in 1000 binucleated cells at 4 uM treated for 2 to 19 hrs followed by compound washout measured after 72 hrs by cytochalasin-B-blocked micronucleus assay (reference value: 183 +/- 9.6); assay type: functional; outline: as §1
# PBL [27] = experiment: Radioprotective activity in 2-Gy gamma irradiated human PBL assessed as binucleated cells with micronuclei at 2 uM treated for 2 to 19 hrs followed by compound washout measured after 72 hrs by cytochalasin-B-blocked micronucleus assay (reference value: 15.5 +/- 0.6%); assay type: functional; outline: as §1
# PBL [28] = experiment: Toxicity in 2-Gy gamma irradiated human PBL assessed as cytokinesis-block proliferation index at 4 uM treated for 2 to 19 hrs followed by compound washout measured after 72 hrs (reference value: 1.6 +/- 0.1); assay type: cell-based
# PBL [29] = experiment: Radioprotective activity in 2-Gy gamma irradiated human PBL assessed as incidence of micronuclei in binucleated cells at 2 uM treated for 2 to 19 hrs followed by compound washout measured after 72 hrs by cytochalasin-B-blocked micronucleus assay (reference value: 1.2 +/- 0.03); assay type: functional; outline: as §1
# PBL [30] = experiment: Radioprotective activity in 2-Gy gamma irradiated human PBL assessed as binucleated cells with micronuclei at 1 uM treated for 2 to 19 hrs followed by compound washout measured after 72 hrs by cytochalasin-B-blocked micronucleus assay (reference value: 15.5 +/- 0.6%); assay type: functional; outline: as §1
# PBL [31] = experiment: Radioprotective activity in 2-Gy gamma irradiated human PBL assessed as incidence of micronuclei in binucleated cells at 4 uM treated for 2 to 19 hrs followed by compound washout measured after 72 hrs by cytochalasin-B-blocked micronucleus assay (reference value: 1.2 +/- 0.03); assay type: functional; outline: as §1
# PBL [32] = experiment: Radioprotective activity in 2-Gy gamma irradiated human PBL assessed as incidence of micronuclei in 1000 binucleated cells at 1 uM treated for 2 to 19 hrs followed by compound washout measured after 72 hrs by cytochalasin-B-blocked micronucleus assay (reference value: 183 +/- 9.6); assay type: functional; outline: as §1
# PBL [33] = experiment: Radioprotective activity in 2-Gy gamma irradiated human PBL assessed as frequency of micronuclei at 4 uM treated for 2 to 19 hrs followed by compound washout measured after 72 hrs by cytochalasin-B-blocked micronucleus assay relative to control; assay type: functional; outline: as §1
# PBL [34] = experiment: Radioprotective activity in 2-Gy gamma irradiated human PBL assessed as incidence of micronuclei in 1000 binucleated cells at 2 uM treated for 2 to 19 hrs followed by compound washout measured after 72 hrs by cytochalasin-B-blocked micronucleus assay (reference value: 183 +/- 9.6); assay type: functional; outline: as §1
# PBL [35] = experiment: Radioprotective activity in 2-Gy gamma irradiated human PBL assessed as incidence of micronuclei in binucleated cells at 1 uM treated for 2 to 19 hrs followed by compound washout measured after 72 hrs by cytochalasin-B-blocked micronucleus assay (reference value: 1.2 +/- 0.03); assay type: functional; outline: as §1
# PBL [36] = experiment: Radioprotective activity in 2-Gy gamma irradiated human PBL assessed as binucleated cells with micronuclei at 4 uM treated for 2 to 19 hrs followed by compound washout measured after 72 hrs by cytochalasin-B-blocked micronucleus assay (reference value: 15.5 +/- 0.6%); assay type: functional; outline: as §1
# PBL [37] = experiment: Radioprotective activity in 2-Gy gamma irradiated human PBL assessed as frequency of micronuclei at 1 uM treated for 2 to 19 hrs followed by compound washout measured after 72 hrs by cytochalasin-B-blocked micronucleus assay relative to control; assay type: functional; outline: as §1
# PBL [38] = experiment: Toxicity in 2-Gy gamma irradiated human PBL assessed as cytokinesis-block proliferation index at 1 uM treated for 2 to 19 hrs followed by compound washout measured after 72 hrs (reference value: 1.6 +/- 0.1); assay type: cell-based
# PBL [39] = experiment: Toxicity in 2-Gy gamma irradiated human PBL assessed as cytokinesis-block proliferation index at 2 uM treated for 2 to 19 hrs followed by compound washout measured after 72 hrs (reference value: 1.6 +/- 0.1); assay type: cell-based
# PBL [40] = experiment: Radioprotective activity in 2-Gy gamma irradiated human PBL assessed as frequency of micronuclei at 2 uM treated for 2 to 19 hrs followed by compound washout measured after 72 hrs by cytochalasin-B-blocked micronucleus assay relative to control; assay type: functional; outline: as §1
compound,measurement,setting,value
OC[C@H]1O[C@@H](OCc2ccc(O)cc2)[C@H](O)[C@@H](O)[C@@H]1O,Activity,PBL [1],1.7
same,Activity,PBL [2],13.6%
same,Activity,PBL [3],1.2
same,Activity,PBL [4],159.2
same,Activity,PBL [5],1.2
same,Activity,PBL [6],1.7
same,Activity,PBL [7],156.4
same,Activity,PBL [8],85.1%
same,Activity,PBL [9],87%
same,Activity,PBL [10],13.1%
same,Activity,PBL [11],13.1%
same,Activity,PBL [12],85.5%
same,Activity,PBL [13],1.8
same,Activity,PBL [14],155.7
same,Activity,PBL [15],1.2
OC[C@H]1O[C@@H](Oc2ccc(O)cc2)[C@H](O)[C@@H](O)[C@@H]1O [ARBUTIN],Activity,PBL [16],1.3
same,Activity,PBL [17],103.4%
same,Activity,PBL [18],1.8
same,Activity,PBL [19],15.8%
same,Activity,PBL [20],107.8%
same,Activity,PBL [6],1.7
same,Activity,PBL [21],189.3
same,Activity,PBL [7],191.2
same,Activity,PBL [10],15.1%
same,Activity,PBL [22],15%
same,Activity,PBL [23],1.6
same,Activity,PBL [24],197.2
same,Activity,PBL [25],1.2
same,Activity,PBL [12],104.5%
same,Activity,PBL [15],1.3
COc1cc(-c2oc3cc(O)c(OC)c(O)c3c(=O)c2O[C@@H]2O[C@H](CO)[C@@H](O)[C@H](O)[C@H]2O)ccc1O,Activity,PBL [26],148
same,Activity,PBL [27],11.7%
same,Activity,PBL [28],1.6
same,Activity,PBL [29],1.2
same,Activity,PBL [30],12.1%
same,Activity,PBL [31],1.2
same,Activity,PBL [32],141.8
same,Activity,PBL [33],80.9%
same,Activity,PBL [34],139.3
same,Activity,PBL [35],1.2
same,Activity,PBL [36],12.3%
same,Activity,PBL [37],77.5%
same,Activity,PBL [38],1.6
same,Activity,PBL [39],1.6
same,Activity,PBL [40],76.1%

# Source: ChEMBL document CHEMBL3608301, “Phenolic Compounds from Atriplex littoralis and Their Radiation-Mitigating Activity” (J Nat Prod, 2015)
